In ChEMBL document CHEMBL1795239, “MAO inhibitory activity modulation: 3-Phenylcoumarins versus 3-benzoylcoumarins” (Bioorg Med Chem Lett, 2011):

How the values were obtained:
[1] = target: T1, Amine oxidase [flavin-containing] A (Homo sapiens, UniProt P21397); assay: Inhibition of human recombinant MAO-A using p-tyramine substrate at 100 uM by fluorometric method
T1 sequence (P21397 whole entry): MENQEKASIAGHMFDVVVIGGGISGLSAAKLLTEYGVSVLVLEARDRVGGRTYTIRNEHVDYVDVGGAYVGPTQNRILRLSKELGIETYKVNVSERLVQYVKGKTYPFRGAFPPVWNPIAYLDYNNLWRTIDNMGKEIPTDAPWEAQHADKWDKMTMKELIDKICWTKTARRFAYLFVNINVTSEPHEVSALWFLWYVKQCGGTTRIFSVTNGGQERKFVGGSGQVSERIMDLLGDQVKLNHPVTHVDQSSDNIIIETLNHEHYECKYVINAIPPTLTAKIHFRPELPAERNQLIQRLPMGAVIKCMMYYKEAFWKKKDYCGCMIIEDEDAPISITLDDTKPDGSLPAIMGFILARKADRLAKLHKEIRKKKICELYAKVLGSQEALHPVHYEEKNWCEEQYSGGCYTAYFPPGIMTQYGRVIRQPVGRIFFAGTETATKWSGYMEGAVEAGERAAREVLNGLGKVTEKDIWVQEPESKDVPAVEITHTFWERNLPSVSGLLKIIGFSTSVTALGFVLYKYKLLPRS
In short: (§1)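 Recombinant human MAO-A or MAO-B expressed in baculovirus-infected BTI insect cells. Enzyme amounts set so both isoforms give the same rate, 165 pmol p-tyramine/min. Assay run in 0.05 M sodium phosphate pH 7.4 at 37 °C with compounds at several concentrations, 200 Amplex Red, 1 U/mL horseradish peroxidase and 1 mM p-tyramine. Resorufin fluorescence (ex 545/em 590 nm) read over a linear 15 min window. Vehicle controls run alongside.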

[2] = target: T2, Amine oxidase [flavin-containing] B (Homo sapiens, UniProt P27338); assay: Inhibition of human recombinant MAO-B using p-tyramine substrate at 100 uM by fluorometric method; settings: for inhibition (INH): 100 µM; in short: as §1
T2 sequence (P27338 whole entry): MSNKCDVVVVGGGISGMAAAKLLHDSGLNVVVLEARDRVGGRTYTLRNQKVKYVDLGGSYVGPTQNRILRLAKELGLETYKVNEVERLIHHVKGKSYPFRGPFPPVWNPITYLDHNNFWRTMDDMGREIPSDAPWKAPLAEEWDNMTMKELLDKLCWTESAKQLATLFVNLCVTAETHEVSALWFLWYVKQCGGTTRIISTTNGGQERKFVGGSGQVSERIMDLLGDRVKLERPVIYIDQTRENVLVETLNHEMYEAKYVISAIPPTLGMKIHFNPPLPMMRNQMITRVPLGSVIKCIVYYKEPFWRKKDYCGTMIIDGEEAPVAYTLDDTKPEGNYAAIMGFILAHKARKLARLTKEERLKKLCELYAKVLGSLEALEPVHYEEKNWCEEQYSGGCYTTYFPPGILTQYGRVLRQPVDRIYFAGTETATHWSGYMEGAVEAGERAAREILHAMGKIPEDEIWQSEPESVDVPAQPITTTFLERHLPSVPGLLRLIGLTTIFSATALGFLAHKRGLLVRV

Homo sapiens = species on record: Homo sapiens; assay: Selectivity index, ratio of IC50 for human recombinant MAO-A to human recombinant MAO-B
In short: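 MAO-B selectivity index is IC50(MAO-A)/IC50(MAO-B). Both IC50s come from the fluorimetric Amplex Red/peroxidase assay with 1 mM p-tyramine, using recombinant hMAO-A and hMAO-B from baculovirus-infected insect cells.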

[3] = target: T2, Amine oxidase [flavin-containing] B; assay: Inhibition of human recombinant MAO-B using p-tyramine substrate by fluorometric method
[4] = target: T1, Amine oxidase [flavin-containing] A; assay: Inhibition of human recombinant MAO-A using p-tyramine substrate by fluorometric method

Row | Compound | inhibition (INH) [1] | inhibition (INH) [2] | Ratio IC50 (Homo sapiens) | IC50 [3] | IC50 [4] | inhibition at 100 µM [2]
1 | COc1cc(Br)cc2cc(C(=O)c3ccccc3)c(=O)oc12 | Not Active | Not Active |  |  |  | 
2 | COc1ccc(C(=O)c2cc3cc(Br)cc(OC)c3oc2=O)cc1 | Not Active | Not Active |  |  |  | 
3 | O=C(c1ccc(O)cc1)c1cc2cc(Br)cc(O)c2oc1=O |  |  | 0.19 |  | 19.2 µM | 45%
4 | O=c1oc2c(O)cc(Br)cc2cc1-c1ccc(O)cc1 |  |  | 1.2 | 16.9 µM | 20.7 µM | 
5 | COc1cc(Br)cc2cc(-c3ccccc3)c(=O)oc12 | Not Active |  | > 1200 | 0.0835 µM |  | 

Second part, the molecule after the results:

Row | inhibition (INH) [1] | inhibition (INH) [2] | Ratio IC50 (Homo sapiens) | IC50 [3] | IC50 [4] | inhibition at 100 µM [2] | Compound
6 | Not Active |  | > 74100 | 0.00135 µM |  |  | COc1ccc(-c2cc3cc(Br)cc(OC)c3oc2=O)cc1
7 |  |  | 0.63 | 73.9 µM | 46.8 µM |  | O=C(c1ccccc1)c1cc2cc(Br)cc(O)c2oc1=O
8 | Not Active |  | > 3.2 | 30.9 µM |  |  | O=c1oc2c(O)cc(Br)cc2cc1-c1ccccc1
